In ChEMBL document CHEMBL1136939, “Fluorinated isatin derivatives. Part 2. New N-substituted 5-pyrrolidinylsulfonyl isatins as potential tools for molecular imaging of caspases in apoptosis” (J Med Chem, 2009):

What was measured:
Caspase-6 = molecular target: T1, Caspase-6 (Homo sapiens, UniProt P55212); test: Inhibition of human recombinant caspase 6 assessed as accumulation of cleaved fluorogenic 7-amino-4-methylcoumarin after 10 mins
T1 sequence (P55212 whole entry): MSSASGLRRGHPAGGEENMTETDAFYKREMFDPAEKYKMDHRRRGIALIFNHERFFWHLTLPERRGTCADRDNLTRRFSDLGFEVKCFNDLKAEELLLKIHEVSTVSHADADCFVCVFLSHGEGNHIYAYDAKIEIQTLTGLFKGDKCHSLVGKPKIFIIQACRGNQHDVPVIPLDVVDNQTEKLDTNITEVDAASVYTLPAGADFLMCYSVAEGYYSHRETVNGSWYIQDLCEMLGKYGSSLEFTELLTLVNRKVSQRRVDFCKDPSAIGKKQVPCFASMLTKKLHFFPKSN
Summary of the method: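 Substrate Ac-VEID-AMC at 10 µM final, added after the enzyme (0.5 units per assay) has been preincubated 10 min at 37 °C with compound in DMSO at single doses of 5 pM–500 µM. Reaction runs 10 min, then AMC is read at ex 360, em 460 nm. IC50 by nonlinear regression; mean ± SD, n=3.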

Caspase-7 = molecular target: T2, Caspase-7 (Homo sapiens, UniProt P55210); test: Inhibition of human recombinant caspase 7 assessed as accumulation of cleaved fluorogenic 7-amino-4-methylcoumarin after 10 mins
T2 sequence (P55210 whole entry): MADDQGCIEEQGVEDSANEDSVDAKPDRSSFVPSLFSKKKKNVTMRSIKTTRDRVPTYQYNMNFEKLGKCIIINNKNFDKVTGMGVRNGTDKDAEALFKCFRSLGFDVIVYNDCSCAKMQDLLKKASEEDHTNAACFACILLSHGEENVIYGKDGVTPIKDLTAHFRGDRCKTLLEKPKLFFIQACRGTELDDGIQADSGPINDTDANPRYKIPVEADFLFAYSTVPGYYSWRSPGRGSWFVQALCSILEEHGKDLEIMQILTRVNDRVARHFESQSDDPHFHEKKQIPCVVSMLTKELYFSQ
Summary of the method: (§1)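 Ac-DEVD-AMC substrate, 10 µM final. Enzyme at 0.5 units per assay is preincubated 10 min at 37 °C in reaction buffer with compound in DMSO at 5 pM–500 µM final. Substrate reacts a further 10 min. AMC fluorescence is read at 360/460 nm. IC50 by nonlinear regression, mean ± SD of three assays.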

Caspase-3 = molecular target: T3, Caspase-3 (Homo sapiens, UniProt P42574); test: Inhibition of human recombinant caspase 3 assessed as accumulation of cleaved fluorogenic 7-amino-4-methylcoumarin after 10 mins; summary of the method: as §1
T3 sequence (P42574 whole entry): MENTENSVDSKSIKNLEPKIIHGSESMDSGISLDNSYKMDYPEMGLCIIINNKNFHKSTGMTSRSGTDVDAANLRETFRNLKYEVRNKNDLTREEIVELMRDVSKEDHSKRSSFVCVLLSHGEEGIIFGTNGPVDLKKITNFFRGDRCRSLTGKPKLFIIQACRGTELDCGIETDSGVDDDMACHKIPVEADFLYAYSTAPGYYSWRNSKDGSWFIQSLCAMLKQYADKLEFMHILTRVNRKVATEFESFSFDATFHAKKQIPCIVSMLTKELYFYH

Caspase-1 = molecular target: T4, Caspase-1 (Homo sapiens, UniProt P29466); test: Inhibition of human recombinant caspase 1 assessed as accumulation of cleaved fluorogenic 7-amino-4-methylcoumarin after 10 mins
T4 sequence (P29466 whole entry): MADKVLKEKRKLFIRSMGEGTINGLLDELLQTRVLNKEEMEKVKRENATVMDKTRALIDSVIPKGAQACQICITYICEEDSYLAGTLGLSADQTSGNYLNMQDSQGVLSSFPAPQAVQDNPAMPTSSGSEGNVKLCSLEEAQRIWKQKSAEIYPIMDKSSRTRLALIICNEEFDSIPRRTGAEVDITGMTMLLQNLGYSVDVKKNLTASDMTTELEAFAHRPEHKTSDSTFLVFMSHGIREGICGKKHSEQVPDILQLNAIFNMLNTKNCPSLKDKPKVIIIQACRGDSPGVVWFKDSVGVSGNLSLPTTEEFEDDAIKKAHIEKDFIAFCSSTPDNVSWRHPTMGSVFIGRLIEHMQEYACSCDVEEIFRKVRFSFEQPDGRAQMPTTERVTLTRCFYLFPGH
Summary of the method: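 Ac-YVAD-AMC substrate, 10 µM final. Enzyme at 0.5 units per assay is preincubated 10 min at 37 °C with compound in DMSO, single doses 5 pM–500 µM final. Substrate is then added and reacts 10 more min. AMC is read at ex 360/em 460 nm. IC50 comes from nonlinear regression, mean ± SD of three assays.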

Structure (SMILES): COC[C@@H]1CCCN1S(=O)(=O)c1ccc2c(c1)C(=O)C(=O)N2CCC(O)CF (stereo partly drawn)
- IC50 (Caspase-6): > 500000 nM
- IC50 (Caspase-7): 99 nM
- IC50 (Caspase-3): 3.6 nM
- IC50 (Caspase-1): > 500000 nM

Structure (SMILES): C=CCOc1ccc(CN2C(=O)C(=O)c3cc(S(=O)(=O)N4CCC[C@H]4COC)ccc32)cc1
- IC50 (Caspase-6): > 500000 nM
- IC50 (Caspase-7): 0.6 nM
- IC50 (Caspase-3): 10 nM
- IC50 (Caspase-1): > 500000 nM

Structure (SMILES): C=CCN1C(=O)C(=O)c2cc(S(=O)(=O)N3CCC[C@H]3COC)ccc21
- IC50 (Caspase-6): > 500000 nM
- IC50 (Caspase-7): 24 nM
- IC50 (Caspase-3): 25 nM
- IC50 (Caspase-1): > 500000 nM

Structure (SMILES): COC[C@@H]1CCCN1S(=O)(=O)c1ccc2c(c1)C(=O)C(=O)N2CC(F)(F)CBr
- IC50 (Caspase-7): 1660 nM
- IC50 (Caspase-3): 1880 nM

Structure (SMILES): COC[C@@H]1CCCN1S(=O)(=O)c1ccc2c(c1)C(=O)C(=O)N2Cc1ccc(C(F)CBr)cc1 (stereo partly drawn)
- IC50 (Caspase-6): > 500000 nM
- IC50 (Caspase-7): 16 nM
- IC50 (Caspase-3): 43 nM
- IC50 (Caspase-1): > 500000 nM

Structure (SMILES): COC[C@@H]1CCCN1S(=O)(=O)c1ccc2c(c1)C(=O)C(=O)N2C[C@H]1CO1
- IC50 (Caspase-6): > 500000 nM
- IC50 (Caspase-7): 9 nM
- IC50 (Caspase-3): 17 nM
- IC50 (Caspase-1): 3160 nM

Structure (SMILES): C=Cc1ccc(CN2C(=O)C(=O)c3cc(S(=O)(=O)N4CCC[C@H]4COC)ccc32)cc1
- IC50 (Caspase-6): > 500000 nM
- IC50 (Caspase-7): 7.2 nM
- IC50 (Caspase-3): 9.3 nM
- IC50 (Caspase-1): > 500000 nM

Structure (SMILES): C=CCCCCCCCCCN1C(=O)C(=O)c2cc(S(=O)(=O)N3CCC[C@H]3COC)ccc21
- IC50 (Caspase-6): > 500000 nM
- IC50 (Caspase-7): 111 nM
- IC50 (Caspase-3): 74 nM
- IC50 (Caspase-1): > 500000 nM

Structure (SMILES): COC[C@@H]1CCCN1S(=O)(=O)c1ccc2c(c1)C(=O)C(=O)N2Cc1ccc(OCC(O)CF)cc1 (stereo partly drawn)
- IC50 (Caspase-6): > 500000 nM
- IC50 (Caspase-7): 5 nM
- IC50 (Caspase-3): 145 nM
- IC50 (Caspase-1): > 500000 nM

Structure (SMILES): COC[C@@H]1CCCN1S(=O)(=O)c1ccc2c(c1)C(=O)C(=O)N2Cc1ccc(C(F)CO)cc1 (stereo partly drawn)
- IC50 (Caspase-6): > 500000 nM
- IC50 (Caspase-7): 7.6 nM
- IC50 (Caspase-3): 80 nM
- IC50 (Caspase-1): > 500000 nM

Structure (SMILES): COC[C@@H]1CCCN1S(=O)(=O)c1ccc2c(c1)C(=O)C(=O)N2Cc1ccc(C2CO2)cc1 (stereo partly drawn)
- IC50 (Caspase-6): > 500000 nM
- IC50 (Caspase-7): 1.9 nM
- IC50 (Caspase-3): 6.6 nM
- IC50 (Caspase-1): > 500000 nM

Structure (SMILES): COC[C@@H]1CCCN1S(=O)(=O)c1ccc2c(c1)C(=O)C(=O)N2CCC1CO1 (stereo partly drawn)
- IC50 (Caspase-6): > 500000 nM
- IC50 (Caspase-7): 68 nM
- IC50 (Caspase-3): 151 nM
- IC50 (Caspase-1): > 500000 nM

Structure (SMILES): COC[C@@H]1CCCN1S(=O)(=O)c1ccc2c(c1)C(=O)C(=O)N2C[C@H](O)CO
- IC50 (Caspase-6): > 500000 nM
- IC50 (Caspase-7): 43 nM
- IC50 (Caspase-3): 11 nM
- IC50 (Caspase-1): > 500000 nM

Structure (SMILES): O=C1Nc2ccc(S(=O)(=O)N3CCC[C@H]3COc3ccccc3)cc2C1=O
- IC50 (Caspase-6): > 500000 nM
- IC50 (Caspase-1): > 500000 nM

Structure (SMILES): COC[C@@H]1CCCN1S(=O)(=O)c1ccc2c(c1)C(=O)C(=O)N2CCC(O)CO (stereo partly drawn)
- IC50 (Caspase-6): > 500000 nM
- IC50 (Caspase-7): 61 nM
- IC50 (Caspase-3): 275 nM
- IC50 (Caspase-1): > 500000 nM

Structure (SMILES): COC[C@@H]1CCCN1S(=O)(=O)c1ccc2c(c1)C(=O)C(=O)N2C[C@H](O)CF
- IC50 (Caspase-6): > 500000 nM
- IC50 (Caspase-7): 349 nM
- IC50 (Caspase-3): 19 nM
- IC50 (Caspase-1): > 500000 nM

Structure (SMILES): COC[C@@H]1CCCN1S(=O)(=O)c1ccc2c(c1)C(=O)C(=O)N2Cc1ccc(OCC2CO2)cc1 (stereo partly drawn)
- IC50 (Caspase-6): > 500000 nM
- IC50 (Caspase-7): 2.4 nM
- IC50 (Caspase-3): 42 nM
- IC50 (Caspase-1): > 500000 nM

Structure (SMILES): CN1C(=O)C(=O)c2cc(S(=O)(=O)N3CCC[C@H]3COc3ccccc3)ccc21
- IC50 (Caspase-6): > 500000 nM
- IC50 (Caspase-7): 304 nM
- IC50 (Caspase-3): 2.4 nM
- IC50 (Caspase-1): > 500000 nM

Structure (SMILES): C=CCCN1C(=O)C(=O)c2cc(S(=O)(=O)N3CCC[C@H]3COC)ccc21
- IC50 (Caspase-6): > 500000 nM
- IC50 (Caspase-7): 50 nM
- IC50 (Caspase-3): 31 nM
- IC50 (Caspase-1): > 500000 nM

Structure (SMILES): COC[C@@H]1CCCN1S(=O)(=O)c1ccc2c(c1)C(=O)C(=O)N2
- IC50 (Caspase-6): > 500000 nM
- IC50 (Caspase-1): > 500000 nM

Structure (SMILES): COC[C@@H]1CCCN1S(=O)(=O)c1ccc2c(c1)C(=O)C(=O)N2CCCCCCCCCC1CO1 (stereo partly drawn)
- IC50 (Caspase-6): > 500000 nM
- IC50 (Caspase-7): 61 nM
- IC50 (Caspase-3): 23 nM
- IC50 (Caspase-1): > 500000 nM
